Screening data (PubChem BioAssay)
Rows were chosen to be rich in hits. Some 10% of all compounds tested hit in one or more screens of this group.
Diaphorase act – compounds boosting diaphorase resazurin reduction – biochemical, uHTS, resorufin fluorescence, counter-screen for diaphorase-coupled primary assays, primary screen; Diaphorase/resazurin coupled assay, 16 min; active compounds read high; 1 = vehicle wells, 0 = NADH-free wells; activation factor at 20 µM; 190,000 compounds, 0.005% hits;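 active means diaphorase activity raised at least twofold by the compound at 20 µM; inactive means activation factor below 2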
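Test system: Clostridium kluyveri diaphorase, purified enzyme. Buffer or medium: 50 mM HEPES pH 7.4 buffer plus MgCl2 and Tween 20. Also added: 0.114 mM NADH and 0.1 mM resazurin, final amounts. Dosing: compound 20 µM once, DMSO 1%. Schedule: 16 min enzyme reaction, ambient temperature. Detection: fluorescence of resorufin, 544 nm excitation, 590 nm emission.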
WT yeast gro inh – growth inhibition of WT strain, primary screen, mitochondrial fusion inhibitor project, WT and mutant strains, chemical genetic; mitochondrial fusion phenotypic screen; 190,000 compounds, 2.1% hits; inhibition, % at 10 µM; in the data active means inhibition above about 58%; tested in S. cerevisiae
Lmaj promast – Leishmania major promastigote growth inhibition, primary screen; AID 1063, 2008; Leishmania major promastigotes, resazurin fluorescence viability; 200,000 compounds, 9% hits; inhibition, % at 10 µM; in the data active means inhibition above about 50%;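 further: promastigotes grown with compound for 44 hours at 28 °C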
PMI act satM6P – human PMI activators, high substrate, primary screen, biochemical, fluorescence intensity, near-saturating mannose 6-phosphate; activation factor at 20 µM; Mannose-6-phosphate isomerase (Homo sapiens), P34949; AID 1216, 2008; coupled PMI enzyme assay, resazurin fluorescence, 20 min; active compounds read high; 1 = untreated enzyme, 0 = substrate-free blank; 190,000 compounds, 0.34% hits;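 active means activation factor of 2 or more at 20 µM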
Target sequence (P34949 whole entry, looked up): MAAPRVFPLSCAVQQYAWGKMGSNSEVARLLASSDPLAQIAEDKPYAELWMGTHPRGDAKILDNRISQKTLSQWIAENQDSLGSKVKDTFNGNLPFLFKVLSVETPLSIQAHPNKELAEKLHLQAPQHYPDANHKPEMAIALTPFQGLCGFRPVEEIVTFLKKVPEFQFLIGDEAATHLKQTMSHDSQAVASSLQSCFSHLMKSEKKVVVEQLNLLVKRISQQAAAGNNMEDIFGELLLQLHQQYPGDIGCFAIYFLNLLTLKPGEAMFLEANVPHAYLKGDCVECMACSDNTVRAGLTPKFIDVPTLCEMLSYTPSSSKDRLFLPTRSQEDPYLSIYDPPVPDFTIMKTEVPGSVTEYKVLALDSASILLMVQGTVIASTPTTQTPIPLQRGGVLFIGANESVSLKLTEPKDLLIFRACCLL
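assay system = human phosphomannose isomerase with PGI, G6PDH, diaphorase coupling enzymes | quantity = 15 ng/mL PMI | incubation = enzyme reaction with compound 20 min at room temperature | medium = HEPES pH 7.4 buffer with MgCl2 and Tween-20 | compound dosing = one concentration, 20 µM, in 1% DMSO | measured by = Diaphorase-driven resazurin-to-resorufin fluorescence, excitation 544, emission 590 nm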
PMI act – activators of human PMI, primary screen, biochemical, fluorescence intensity, near-Km mannose 6-phosphate; purified human PMI, coupled resazurin fluorescence, 20 min; active compounds read high; 1 = vehicle control, 0 substrate-free wells; AID 1214, 2008; activation factor at 20 µM; 190,000 compounds, 0.005% hits; Mannose-6-phosphate isomerase (Homo sapiens), P34949;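 active means activation factor of 2 or more at 20 µM, relative to plate controls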
A number is an active result; i = inactive; nt = no result given.

SMILES | Diaphorase act | WT yeast gro inh | Lmaj promast | PMI act satM6P | PMI act
O=C(/C=C/C=C/c1ccccc1)CC1(O)C(=O)N(CCc2ccccc2)c2ccccc21 (centres undefined) | i | 60.2 | i | i | i
O=C(Nc1ccc(F)cc1)NC1(C(=O)NCc2ccc3c(c2)OCO3)CCCCC1 | i | i | 91.1 | i | i
COc1cc2c(cc1NC(=O)C(C)OC(=O)/C=C/c1ccc(OC(F)F)cc1)oc1ccccc12 (centres undefined) | i | i | 80 | i | i
O=C(Nc1ccccc1-c1nc2ccccc2[nH]1)c1sc2ccccc2c1Cl | i | i | i | i | i
Cc1cccc(NC(=O)C2(c3cccs3)CCOCC2)n1 | i | i | i | i | i
COC(=O)C1=C(N)Oc2cc(C)[nH]c(=O)c2C1c1cccnc1 (centres undefined) | i | i | i | i | i
COc1ccc(-c2cc(C(F)F)n3ncc(C(=O)N4CCN5CCCC5C4)c3n2)cc1 (centres undefined) | i | i | 59.5 | i | i
CC(NC(=O)Cn1cc(C(F)(F)F)ccc1=O)c1ccc(F)cc1 (centres undefined) | i | i | i | i | i
O=C(COC(=O)CCc1ccc(S(=O)(=O)N2CCOCC2)cc1)NCc1ccccc1Cl | i | i | i | i | i
O=C(CN(C(=O)CNC(=O)c1ccco1)c1ccc2c(c1)OCCO2)NC1CCCC1 | nt | i | i | nt | nt
CCN(CC)S(=O)(=O)c1ccc(C(=O)Nc2nnc(COC)o2)cc1 | i | i | i | i | i
Cc1nnc(C)n1/N=C/c1cccc([N+](=O)[O-])c1 | i | i | i | i | i
CC(NC(=S)Nc1ccc(OC(F)F)c(Cl)c1)C(C)(C)C (centres undefined) | i | i | i | i | i
Clc1ccc(CN2C3=NCCN3c3ccccc32)cc1Cl | i | i | 65 | i | i
O=C(C1=C[C@H](c2csc3ccccc23)C[C@H](OCc2ccc(CO)cc2)O1)N1CCN(Cc2ccc3c(c2)OCO3)CC1 | i | 98 | 66 | i | i
Oc1ccc(CN2CCC(Cc3ccccc3)CC2)c2cccnc12 | i | i | 101 | i | i
CCn1c2ccccc2c2cc(CN3CCN(S(C)(=O)=O)CC3)ccc21 | i | i | 67.9 | i | i
Cc1ccccc1Cn1cccc1/C=C1/C(=N)N2C=CSC2=NC1=O | i | i | i | i | i
CCOc1ccc(C2CC(c3cccc(Cl)c3)n3nc(N)nc3N2)cc1 (centres undefined) | i | i | 67.0 | i | i
CCNC(=S)N/N=C/c1cccc(/C=N/NC(=S)NCC)c1 | i | i | i | i | i
COc1cc(C(=O)c2ccccc2)c(OC)cc1C(=O)Nc1ccc(O)cc1 | nt | i | i | nt | nt
COC(=O)c1cn(-c2ccccc2)c(=O)c2ccccc12 | i | i | i | i | i
C=C(C(=O)c1ccccc1)C(CC(=O)c1ccccc1)c1ccccc1 (centres undefined) | i | i | 82.1 | i | i
S=C(N/N=C1\CCc2ccccc21)NC1CCCCC1 | i | 70.1 | i | i | i
CN(Cc1ccc(F)cc1)C(=O)c1cccc(OC2CCN(C3CCCC3)CC2)c1 | i | i | 93 | i | i
SMILES | Diaphorase act | WT yeast gro inh | Lmaj promast | PMI act satM6P | PMI act
Cc1ccc2nc(-c3ccc(NC(=O)C4CCCO4)cc3)[nH]c2c1 (centres undefined) | i | i | i | i | i
CCC(=O)NC(=S)Nc1ccc(NC(=O)COc2ccc(Cl)cc2Cl)cc1 | i | nt | i | i | i
Nc1c(C(=O)NCc2ccc3c(c2)OCO3)c2nc3ccccc3nc2n1CCCN1CCOCC1 | i | i | 63 | i | i
Cc1cc(C)c2c(c1)NC(c1cc3c(cc1Br)OCO3)C1CC=CC21 (centres undefined) | i | i | i | i | i
Fc1ccc(COc2ccc(Br)cc2CNCC2CCCO2)cc1 (centres undefined) | i | i | 82 | i | i
Cc1cc(NC(=O)CCC(=O)N(c2ccc(F)cc2)C(C(=O)NC2CCCC2)c2ccc(C)o2)no1 (centres undefined) | i | i | i | i | i
Cc1ccc(NC(=O)COC(=O)C2CC2(Cl)Cl)cc1C (centres undefined) | i | i | i | i | i
Cc1ccc2c(c1)N(C(=O)NC1CCCCC1)C(C)(C)CC2C (centres undefined) | i | i | i | i | i
CC(=O)c1cccc(CN2CCCC(CCC(=O)NCc3ccccc3F)C2)c1 (centres undefined) | i | i | 91.5 | i | i
Cc1ccc(Cn2c(NS(=O)(=O)c3ccccc3)nc3ccccc32)cc1 | i | i | i | i | i
O=C1N(c2cccc(Cl)c2)C(c2ccc(Cl)cc2)N2CCCN12 (centres undefined) | i | i | i | i | i
COc1cccc(/C=C/c2ccncc2)c1OC | i | i | 85.8 | i | i
Cc1cccc(NC(=O)C2(C)CC3c4ccccc4C2c2ccccc23)c1C (centres undefined) | i | i | 71 | i | i
Cc1c(NC(=O)Nc2ccccc2Cl)c(=O)n(-c2ccccc2)n1C | i | i | i | i | i
COc1cccc(-c2csc(N3CCN(C(=S)Nc4cccc(Cl)c4)CC3)n2)c1 | i | i | i | i | i
Cn1c(N)c(C(=O)COC(=O)C2(c3ccccc3F)CCCC2)c(=O)n(C)c1=O | i | i | 79 | i | i
COCCSc1nc2sc3c(c2c(=O)n1-c1ccccc1)CCN(C)C3 | i | i | 100 | i | i
COc1ccccc1CNC(=O)c1c(N)n(CCCN2CCOCC2)c2nc3ccccc3nc12 | i | i | 51 | i | i
Cc1ccc(C)c(N2CCN(S(=O)(=O)c3cccc4cccnc34)CC2)c1 | i | i | 66 | i | i
COc1cccc(C(=O)NC(C)c2ccc(Br)cc2)c1 (centres undefined) | i | i | 61 | i | i
COC(=O)N/N=C/c1cc(Br)ccc1O | i | i | i | i | i
Cc1cccc(-n2c(CCc3ccccc3)nnc2SCC(=O)c2ccccc2)c1 | i | 67.9 | i | i | i
O=C(CCC1CCCN(C2C3CC4CC(C3)CC2C4)C1)NCc1ccc(F)c(F)c1 (centres undefined) | i | i | 56.1 | i | i
CCCNC(=O)NC(=O)COC(=O)CNS(=O)(=O)/C=C/c1ccccc1 | i | i | i | i | i
COc1cc(OC)c(NC(=O)CCCn2c(=O)oc3ccccc32)cc1Cl | i | i | i | i | i
SMILES | Diaphorase act | WT yeast gro inh | Lmaj promast | PMI act satM6P | PMI act
COc1ccc(/C=N/Nc2cc(C)nc(-n3nc(C)cc3C)n2)c(OC)c1 | i | i | 99 | i | i
CC(C)COC(=O)Nc1nnc(SCCOc2ccccc2)s1 | i | i | i | i | i
COc1cc(C(=O)Oc2c(CN3CCOCC3)cc(Cl)c3cccnc23)cc(OC)c1OC | i | i | 100 | i | i
Cc1ccc(NC(=O)COC(=O)C2CSC3(C)CCC(=O)N23)cc1S(=O)(=O)N1CCOCC1 (centres undefined) | i | i | i | i | i
O=C1NN=C(c2ccc(Cl)cc2)CC1c1c[nH]c2ccccc12 (centres undefined) | i | 66 | i | i | i
O=C1C2C(C(=O)N1/N=C/c1ccc([N+](=O)[O-])o1)C1C=CC2C12CC2 (centres undefined) | i | i | 90 | i | i
